Legend:
MCF-7 = conditions: read-out: activity against MCF-7 breast cancer cells in vitro; cited from earlier work
[1] = test system: p53 tumour suppressor in MDA-MB-231 cells; test: p53 concentration in cell lysates; type: cell-based, human; conditions: 20 µM, 24 h
In short: (§1)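 MDA-MB-231 cells were grown in DMEM with 10% FBS and 1% penicillin/streptomycin at 37 °C, 5% CO2. They were reseeded in phenol-red-free DMEM with 10% CPSR1, used near 80% confluence and exposed to 20 µM for 24 h; untreated cells were the control. Cells were trypsinised, washed thrice in cold PBS, spun at 1000× g for 5 min at 4 °C, and 1.5 × 10^6 cells were lysed. Supernatants were frozen at −70 °C. Target protein was measured by antibody-precoated high-sensitivity kit. Three independent experiments in duplicate; one-way ANOVA with Tukey test.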

[2] = test system: proapoptotic Bax in MDA-MB-231 cells; test: Bax concentration in cell lysates; type: cell-based, human; conditions: 20 µM, 24 h
In short: as §1

[3] = test system: Akt protein in MDA-MB-231 cells; test: Akt concentration in cell lysates; type: cell-based, human; conditions: 20 µM, 24 h, control 8.22 U/mL
In short: as §1

Compound | IC50 (MCF-7) [nM] | change of p53 level vs control [1] | concentration of Bax [2] [pg/mL] | concentration of Akt [3] [U/mL]
CC(=O)OC1CCC2(C)C(CCC3(C)C2CC=C2C4CC(C)(C)CCC4(C(=O)n4ccc(=O)[nH]c4=O)CCC23C)C1(C)C (stereo not drawn) [1-[(3β)-3-(acetyloxy)-28-oxoolean-12-en-28-yl]-2,4(1 H,3 H)-pyrimidinedione] | < 100 | – | – | –
C[C@H]1[C@H](C)CC[C@]2(C(=O)O)CC[C@]3(C)C(=CC[C@@H]4[C@@]5(C)CC[C@H](O)C(C)(C)[C@@H]5CC[C@]43C)[C@H]12 [Ursolic acid 1, Ursolic acid] | – | increased the p53 concentration, but the values were statistically insignificant | 760 | 4.49

— publication PMC12329029 (Scientific Reports, 2025)
